These results are taken from ChEMBL document CHEMBL1137434, “2-O-carboxymethylpyrogallol derivatives as PTP1B inhibitors with antihyperglycemic activity” (Bioorg Med Chem Lett, 2007).

Active and inactive are the calls of the source. No cut-off for these calls is given here.

Assay [1] concerns the target T1, Tyrosine-protein phosphatase non-receptor type 1 (Homo sapiens, UniProt P18031).
T1 sequence (P18031 whole entry): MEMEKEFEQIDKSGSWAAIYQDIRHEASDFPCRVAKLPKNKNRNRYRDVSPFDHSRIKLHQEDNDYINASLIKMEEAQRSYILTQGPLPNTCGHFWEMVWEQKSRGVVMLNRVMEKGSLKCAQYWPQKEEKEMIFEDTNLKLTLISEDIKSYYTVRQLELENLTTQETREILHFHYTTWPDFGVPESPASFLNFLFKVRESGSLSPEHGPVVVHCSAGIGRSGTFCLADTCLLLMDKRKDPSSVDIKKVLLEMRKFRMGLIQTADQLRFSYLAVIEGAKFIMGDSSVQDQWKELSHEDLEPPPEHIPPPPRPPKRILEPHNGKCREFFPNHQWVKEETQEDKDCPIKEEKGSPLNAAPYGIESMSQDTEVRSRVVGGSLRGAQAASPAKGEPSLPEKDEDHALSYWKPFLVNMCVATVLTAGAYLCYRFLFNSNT
Put plainly: Inhibition of PTP1B after 10 mins.

Assay [2] can be described thus: Inhibition of YOP after 10 mins. The method, boiled down: (§1)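 Enzymes were preincubated 10 min with inhibitor in DMSO, then pNPP was added to start the reaction. Final mix: 2 mM pNPP, 50 mM Hepes, 5 mM EDTA, pH 7, plus 10% enzyme dilution buffer (Hepes, EDTA, 1 mM DTT, BSA). Enzyme levels were native PTP1B 40 nM, SHP-1cat 5 µg/mL, LAR-D1 and TC-PTP 33 U/mL, YOP 50 U/mL and YPTP-1 15 nM. IC50 came from an inhibitor concentration range, as means ± SD of 2–3 experiments.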

For the next assay, the species on record is Homo sapiens. Put plainly: Selectivity for PTP1B over TC-PTP.
Assay [3] concerns the target Tyrosine-protein phosphatase non-receptor type 6 (Homo sapiens, UniProt P29350). Put plainly: Inhibition of SHP-1 catalytic domain after 10 mins. The method, boiled down:
as §1

The target of assay [4] is T2, Tyrosine-protein phosphatase 1 (Saccharomyces cerevisiae S288c, UniProt P25044).
T2 sequence (P25044 whole entry): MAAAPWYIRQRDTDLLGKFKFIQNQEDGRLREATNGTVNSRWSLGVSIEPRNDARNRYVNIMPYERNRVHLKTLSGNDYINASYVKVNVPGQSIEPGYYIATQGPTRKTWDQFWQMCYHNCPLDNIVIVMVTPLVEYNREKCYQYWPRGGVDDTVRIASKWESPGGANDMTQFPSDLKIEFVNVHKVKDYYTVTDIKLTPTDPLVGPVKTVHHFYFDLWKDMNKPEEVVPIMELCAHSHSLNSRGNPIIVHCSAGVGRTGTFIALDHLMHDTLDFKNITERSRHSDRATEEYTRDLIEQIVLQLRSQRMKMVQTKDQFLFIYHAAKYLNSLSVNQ
Briefly: Inhibition of yeast PTP1 after 10 mins. The method, boiled down:
as §1

The target of assay [5] is T3, Tyrosine-protein phosphatase non-receptor type 2 (Homo sapiens, UniProt P17706).
T3 sequence (P17706 whole entry): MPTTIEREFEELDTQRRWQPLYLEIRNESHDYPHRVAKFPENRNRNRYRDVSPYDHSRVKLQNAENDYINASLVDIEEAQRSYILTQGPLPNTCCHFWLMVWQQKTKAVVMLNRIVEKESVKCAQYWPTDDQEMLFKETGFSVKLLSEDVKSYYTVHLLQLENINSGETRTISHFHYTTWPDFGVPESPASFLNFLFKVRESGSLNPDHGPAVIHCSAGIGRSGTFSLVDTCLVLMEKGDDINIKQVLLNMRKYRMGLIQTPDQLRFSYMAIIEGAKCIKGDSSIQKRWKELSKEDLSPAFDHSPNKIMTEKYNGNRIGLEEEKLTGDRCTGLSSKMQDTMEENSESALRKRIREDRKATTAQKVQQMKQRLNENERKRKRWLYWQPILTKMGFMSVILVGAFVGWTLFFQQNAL
Put plainly: Inhibition of TC-PTP after 10 mins. The method, boiled down:
as §1

Assay [6] in a line: Inhibition of LAR-D1 after 10 mins. Also noted: species or system Homo sapiens. The method, boiled down: as §1
The species entered for another assay is Mus musculus. Briefly: Antihyperglycemic activity in high fat diet induced C57BL/6JCr Slc mouse assessed as reduction in blood glucose level relative to control. Format: functional, organism-based. In outline: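 Male C57BL/6J Cr Slc mice, 5 wk old and acclimatized 1 wk, were fed high-fat diet for 8 wk. They were then split into two groups of 7 and fed HFD or HFD plus drug for 4 wk; a lean LFD group served as control. After a 6 h fast, mice received glucose 1 g/kg ip. Tail-blood glucose was read at baseline and at 20, 40, 60, 90 and 120 min.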

Chain of Tyrosine-protein phosphatase non-receptor type 6 (P29350 whole entry, the tested form may be a part): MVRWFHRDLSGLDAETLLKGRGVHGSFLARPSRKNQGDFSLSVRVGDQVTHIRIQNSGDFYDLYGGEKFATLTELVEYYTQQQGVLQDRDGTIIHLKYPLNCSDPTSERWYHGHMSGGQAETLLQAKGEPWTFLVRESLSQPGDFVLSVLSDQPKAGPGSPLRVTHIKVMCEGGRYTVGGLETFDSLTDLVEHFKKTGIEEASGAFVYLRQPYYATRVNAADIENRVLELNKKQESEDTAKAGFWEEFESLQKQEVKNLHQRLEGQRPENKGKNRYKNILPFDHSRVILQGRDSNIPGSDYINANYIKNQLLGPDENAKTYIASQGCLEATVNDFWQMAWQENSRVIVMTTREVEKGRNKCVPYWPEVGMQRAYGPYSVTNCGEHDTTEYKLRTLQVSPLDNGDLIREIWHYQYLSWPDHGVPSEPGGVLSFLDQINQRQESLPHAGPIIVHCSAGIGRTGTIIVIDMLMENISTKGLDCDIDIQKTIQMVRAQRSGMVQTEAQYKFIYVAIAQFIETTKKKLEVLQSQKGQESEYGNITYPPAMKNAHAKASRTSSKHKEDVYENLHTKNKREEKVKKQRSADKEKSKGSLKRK

By IC50 is commonly meant the midpoint of a concentration-inhibition curve. Low values mean inhibition by little substance, high ones a need for much substance. As for `O=C(O)COc1c(O)cc(-c2ccc(C(F)(F)F)cc2)cc1OCc1ccccc1`, the IC50 in assay [1] is 13 µM; in assay [2], 34 µM; in assay [3], 25 µM; in assay [4], 17 µM; in assay [5] it was 96 µM; in assay [6], greater than 200 µM. In the assay listed under Homo sapiens, the Selectivity ratio was found to be 5.
As for `O=C(O)COc1c(O)cc(-c2cccc(C(F)(F)F)c2)cc1OCc1ccccc1`, the IC50 was 2.2 µM in assay [1]; 33 µM in assay [2]; 38 µM in assay [3]; 52 µM in assay [4]; 120 µM in assay [5]; greater than 200 µM in assay [6]. Moreover, in the assay listed under Homo sapiens, the Selectivity ratio was 5.
In turn, `COc1cc(COc2cc(-c3ccccc3)cc(O)c2OCC(=O)O)cc(OC)c1` came in with an IC50 in assay [1] of 40 µM.
For the compound `O=C(O)COc1c(O)cc(-c2cccc(C(F)(F)F)c2)cc1OCc1ccc(C(F)(F)F)cc1`, the IC50 in assay [1] is 5 µM; in assay [2], 21 µM; in assay [3], 13 µM; in assay [4], 17 µM; in assay [5], 65 µM; in assay [6], greater than 200 µM. Also, the Selectivity ratio in the assay listed under Homo sapiens is 5.
Compound `O=C(O)COc1c(O)cc(-c2ccccc2)cc1O` yielded an IC50 in assay [1] greater than 1000 µM.
For `O=C(O)COc1c(O)cc(Br)cc1OCc1ccccc1`, the IC50 in assay [1] came to 300 µM.
In turn, `O=C(O)COc1c(O)cc(Br)cc1OCc1ccc(C(F)(F)F)cc1` came in with an IC50 in assay [1] of 73 µM.
Consider `O=C(O)COc1c(O)cc(-c2ccc(C(F)(F)F)cc2)cc1OCc1ccc(C(F)(F)F)cc1`, for which the IC50 in assay [1] is 5.4 µM; in assay [2] it was 13 µM; in assay [3], 12 µM; in assay [4], 23 µM; in assay [5] it was 44 µM; in assay [6], greater than 200 µM. In the assay filed under Homo sapiens, the Selectivity ratio turned out to be 5.
In assay [1], `O=C(O)COc1c(O)cccc1OCc1ccc(C(F)(F)F)cc1` yielded an IC50 greater than 1000 µM.
The same measure, in the same setting: the result for `O=C(O)COc1c(O)cc(-c2ccccc2)cc1OCc1ccccc1` reads 93 µM.
With `O=C(O)COc1c(O)cc(-c2cc(C(F)(F)F)cc(C(F)(F)F)c2)cc1OCc1ccccc1`, the IC50 is 5.7 µM in assay [1]; 15 µM in assay [2]; 9 µM in assay [3]; 20 µM in assay [4]; 37 µM in assay [5]; greater than 200 µM in assay [6]. Also, the Selectivity ratio in the assay listed under Homo sapiens was found to be 5.
By Ki is commonly meant a dissociation constant, usually derived from enzyme kinetics or from competition with a known ligand. High values mean weaker binding, low ones tighter binding. Turning to `O=C(O)COc1c(O)cc(-c2cc(C(F)(F)F)cc(C(F)(F)F)c2)cc1OCc1ccc(C(F)(F)F)cc1`, the IC50 in assay [1] turned out to be 2 µM; in assay [2], 6 µM; in assay [3], 4 µM; in assay [4], 9 µM; in assay [5] it was 22 µM; in assay [6], 116 µM. The Ki in assay [1] is 1.1 µM; in assay [5], 8.2 µM. Further, the Selectivity ratio in the assay listed under Homo sapiens was determined as 7. Further, the outcome in the assay listed under Mus musculus was Active.
Turning to `O=C(O)COc1c(O)cccc1OCc1ccccc1`, the IC50 in assay [1] is greater than 1000 µM.
`O=C(O)COc1c(O)cc(-c2ccccc2)cc1OCc1ccc(C(F)(F)F)cc1` yielded a half-maximal inhibitory concentration (IC50) in assay [1] of 17 µM.
